Compound activity (PubChem BioAssay)
This is a sample that favours compounds with a hit; in the whole collection about 3.7% have one here.
hERG protect = compounds protecting human hERG from proarrhythmic drug block; CHO-hERG, FluxOR thallium flux, dofetilide IC70 present; activation (rescue from dofetilide block), less the hit threshold, % at 10 µM; actives 0.51% (n = 310,000); AID 1511;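 active = activation above the mean of controls blocked by dofetilide plus 5 SD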;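 note: thallium influx through hERG after potassium depolarization seen as dye fluorescence rise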
Kir21 block = blocks the mouse Kir2.1 inward-rectifier potassium channel; P35561; HEK293-Kir2.1, FluxOR thallium flux fluorescence; stronger effect = lower value; B-score at 10 µM; actives 0.85% (n = 310,000); AID 1672;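 active = fluorescence ratio B-score at or below minus 3 SD of library scores, with starting-brightness B-score within 2 SD, cut at about -4.2 in these data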;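 note: channel flux triggered by added potassium and thallium sulfate stimulus; B-score of peak minus minimum fluorescence over baseline after thallium stimulus; more negative B-score means stronger Kir2.1 block with less thallium influx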
Target sequence (P35561 whole entry, looked up): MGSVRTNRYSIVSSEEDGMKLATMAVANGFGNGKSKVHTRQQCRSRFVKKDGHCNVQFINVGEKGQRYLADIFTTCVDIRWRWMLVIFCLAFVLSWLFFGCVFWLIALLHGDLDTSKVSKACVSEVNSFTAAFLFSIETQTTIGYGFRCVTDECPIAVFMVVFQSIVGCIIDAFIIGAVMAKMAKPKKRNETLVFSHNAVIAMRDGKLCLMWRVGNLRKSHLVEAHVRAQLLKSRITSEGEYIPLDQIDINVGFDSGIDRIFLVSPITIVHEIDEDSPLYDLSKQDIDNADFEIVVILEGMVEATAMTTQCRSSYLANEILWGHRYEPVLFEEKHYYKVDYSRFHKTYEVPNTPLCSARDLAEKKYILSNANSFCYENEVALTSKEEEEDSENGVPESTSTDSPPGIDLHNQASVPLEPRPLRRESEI
KCNK9 block = blocks the human KCNK9 two-pore domain potassium channel; B-score at 10 µM; actives 1.2% (n = 310,000); AID 488922; HEK293 KCNK9, FluxOR thallium flux fluorescence; stronger effect = lower value;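 active = ratio B-score over 3 SD below the library mean, with starting fluorescence within 5 SD of its mean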;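 note: negative B-score means less thallium flux so channel inhibition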
KCNK3 inh = human KCNK3 channel inhibition, primary screen; CHO-KCNK3 thallium flux, FluxOR fluorescence; stronger effect = lower value; B-score at 10 µM; O14649; actives 0.84% (n = 340,000);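 active = B-score under library mean minus 4 SD, starting fluorescence ratio at most library mean plus 5 SD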;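 note: more negative B-score means stronger inhibition of thallium flux through KCNK3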
KCNQ1 pot = potentiators or activators of human KCNQ1 potassium channel; P51787; CHO-K1 KCNQ1, thallium flux FluxOR fluorescence; stronger effect = higher value; B-score at 10 µM; actives 0.35% (n = 310,000);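 active = fluorescence ratio B-score, a plate-corrected score, at least three library SD, with initial intensity B-score within 5 SD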
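Doses: Single concentration per compound, DMSO matched to controls | Test system: KCNQ1-transfected CHO-K1 cells | Timing: 90 min dye loading and 20 min compound exposure, both at room temperature | Measured by: Kinetic FluxOR thallium fluorescence, 10-s 1-Hz baseline, 110-s post-stimulus read | Medium: Assay buffer with matched DMSO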
KCNQ1 inh = blocks the human KCNQ1 potassium channel; CHO-K1 KCNQ1, FluxOR thallium flux fluorescence; stronger effect = higher value; P51787; AID 2642; actives 1.3% (n = 310,000); B-score at 10 µM;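 active = compounds whose thallium flux B-score, printed positive for inhibition, exceeds three library SD while starting fluorescence stays within three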;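 note: channel opened by potassium depolarization with thallium stimulus after 20 min compound exposure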
KCNK9 block conf = confirmation of human KCNK9 potassium channel inhibitors; shares compounds with KCNK9 block; HEK293 KCNK9 cells, FluxOR thallium flux fluorescence; inhibition, % at 10 µM; actives 43% (n = 4,900); AID 492992;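 active = thallium signal inhibited by more than 5 SD of the compound-free buffer control wells, on both duplicate plates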;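 note: 0% = assay buffer control wells without compound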
Kir2-1 spec = mouse Kir2.1 off-target activity of KCNK9 modulators. shares compounds with KCNK9 block. Kir2.1 cells, FluxOR thallium flux fluorescence. inhibition, % at 10 µM. actives 4% (n = 4,900). AID 492993;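 active = thallium signal drop more than 5 SD beyond the mean of the no-compound control wells, seen in both duplicate plates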;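 note: signal is fluorescence rise after thallium addition divided by baseline fluorescence; plate controls were assay buffer only for no effect and full block by chlorpromazine control for full effect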
HEK293 Tl ctr = non-induced cell nonspecific activity of KCNK9 modulators; actives 40% (n = 4,900); non-induced KCNK9-HEK293, FluxOR thallium flux; AID 492997; inhibition, % at 10 µM; shares compounds with KCNK9 block;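 active = thallium signal drop beyond 5 SD of the untreated control mean, on both duplicate plates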;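 note: plate controls were buffer only IC0 wells for no effect and SID17386958 at its maximal inhibitory level for full effect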
Numbers without * were called inactive; i = inactive; x = no result given.

SMILES	hERG protect	Kir21 block	KCNK9 block	KCNK3 inh	KCNQ1 pot	KCNQ1 inh	KCNK9 block conf	Kir2-1 spec	HEK293 Tl ctr
CC1CCc2c(sc3ncnc(SCC(=O)Nc4ccc(C(=O)O)cc4)c23)C1 (stereo not given)	-16.9	0.02	i	i	i	i	x	x	x
O=C(Nc1ccc(NC(=O)c2cccc([N+](=O)[O-])c2)cc1)c1cccc([N+](=O)[O-])c1	-5.1	0	i	i	i	i	x	x	x
Cc1ccc(COC(=O)c2cccc(S(=O)(=O)N3CCCCCC3)c2)cc1	x	x	x	i	x	x	x	x	x
C[C@@H]1CC[C@@]23COC(=O)C2=CCC[C@@H]3[C@@]1(C)CC/C(=C/CO)CO	x	x	x	i	x	x	x	x	x
O=C(Cc1ccc(S(=O)(=O)N2CCOCC2)s1)NCCc1ccc(F)cc1	-14.3	-0.65	i	i	i	i	x	x	x
CCN(CC)S(=O)(=O)c1cccc(-c2nnc(SCCOc3ccc(Cl)cc3)o2)c1	-3.9	-1.3	-9.96*	i	i	i	48.5%*	i	i
O=c1cc(N2CCCCC2)c(-c2ccccc2)nn1Cc1ccc(Cl)cc1Cl	-7.0	2.48	-20.8*	i	i	9*	80.0%*	i	45.5%*
Cc1ccc(C(C)C)c(OCCN)c1	-3.8	-0.6	i	i	i	i	x	x	x
CCn1nc(C(=O)OCC(=O)c2cc(C)n(Cc3cccs3)c2C)c2ccccc2c1=O	-17.1	-0.1	i	i	i	i	i	i	i
O=C(NNC(=O)c1csc(N2CCOCC2)n1)c1cccnc1	-14.2	-0.77	i	i	i	i	x	x	x
CN(C(=O)c1cc2n(n1)C(C(F)(F)F)CC(c1ccco1)N2)c1ccc(OC(F)(F)F)cc1 (stereo not given)	-5.9	-0.68	i	i	i	i	x	x	x
CC#CC(=O)N1CCCC(C(=O)c2ccc(SC)cc2)C1 (stereo not given)	-1.4	0.92	i	i	i	i	x	x	x
CCC(=O)N1CCN(c2ccccc2NC(=O)COc2cc(C)ccc2C(C)C)CC1	-4.9	-2.09	-8.22*	i	i	i	46.0%*	i	28.5%*
O=c1c2ccccc2c(-c2cccc(C(F)(F)F)c2)nn1-c1ccccc1	-11.0	0.09	-8.83*	i	i	i	37.5%*	i	43.0%*
CC(NC(=O)/C(C#N)=C/c1cn(-c2ccccc2)nc1-c1ccc(F)cc1)c1ccccc1 (stereo not given)	-6.2	-0.31	i	i	i	i	i	i	i
COCCn1c(SCC(=O)Nc2c(C)n(C)n(-c3ccccc3)c2=O)nnc1-c1ccncc1	x	x	x	i	x	x	x	x	x
O=C(NC(=S)N1CCCC1)c1ccccc1F	x	x	x	i	x	x	x	x	x
O=C(CC(CC(=O)c1ccccc1)c1ccncc1)c1ccccc1	x	x	x	i	x	x	x	x	x
Cc1ccc(C(C)c2c(C)c([N+](=O)[O-])cc(C)c2[N+](=O)[O-])cn1 (stereo not given)	-12.3	-1.73	i	i	i	i	x	x	x
CCn1c(N2CCN(C(c3ccccc3)c3ccccc3)CC2)nc2c1c(=O)[nH]c(=O)n2C	x	x	x	i	x	x	x	x	x
CCCCNC(=O)c1c(CSc2ccccc2)noc1C(=O)NCc1ccccc1	-6.6	-0.03	i	i	i	i	i	i	i
O=C(NC(c1ccccc1)c1c(O)ccc2ccccc12)c1ccccc1Cl (stereo not given)	-7.1	0.05	-10.1*	-9.42*	i	i	i	i	44.0%*
Cc1ccccc1-c1nc2cc(NC(=O)C3CC3)ccc2o1	-7.0	-1.59	-8.68*	i	i	i	i	i	i
COc1ccc(C(=O)Nc2cc(OCc3ccccc3)c(Cl)cc2Cl)cc1	-15.6	0.34	-15.9*	i	i	i	58.5%*	i	i
O=C(O)/C=C\C(=O)Nc1ccccc1C(=O)N1CCC(O)(c2ccc(Cl)cc2)CC1	x	x	x	i	x	x	x	x	x
SMILES	hERG protect	Kir21 block	KCNK9 block	KCNK3 inh	KCNQ1 pot	KCNQ1 inh	KCNK9 block conf	Kir2-1 spec	HEK293 Tl ctr
Cc1cc(C)n(CC(O)COc2ccc(Cl)cc2Cl)n1 (stereo not given)	-1.4	0.71	i	i	i	i	x	x	x
CCCCN1C(=O)C2C(c3ccc(OC)cc3O)NC(CC(C)C)(C(=O)O)C2C1=O (stereo not given)	0.1	-0.02	i	i	i	i	x	x	x
O=C1c2cccc(OCc3ccc(F)cc3)c2CCN1Cc1ccccc1	-7.6	-0.71	-10.9*	i	i	i	70.0%*	i	47.5%*
Fc1ccc(C(c2nnnn2C2CCCC2)N(Cc2ccco2)CC2CCCO2)cc1 (stereo not given)	-3.6	-0.91	i	i	i	i	x	x	x
CC(=O)COc1ccc2c(C)c(C)c(=O)oc2c1	-2.4	-0.4	i	i	i	i	x	x	x
COc1ccc(C(=O)N2CCCC(Nc3ccc(C(C)C)cc3)C2)c(OC)n1 (stereo not given)	-11.8	-0.25	i	i	i	i	i	i	i
CCOc1cc(S(=O)(=O)Nc2ccc(CC)cc2)ccc1Cl	-13.9	-1.05	i	i	i	i	i	i	i
COc1ccc(Br)cc1CNC(=O)C1CCCN(S(=O)(=O)N2CC(C)CC(C)C2)C1 (stereo not given)	-8.3	1.5	-8.48*	i	i	i	i	i	i
CCOC(=O)c1[nH]c2cc3c(cc2c1NC(=O)CN1CCN(CCO)CC1)OCO3	-7.0	0.58	i	i	i	i	x	x	x
O=C(Nc1cccc(C(F)(F)F)c1)C(Sc1ncnc2ccccc12)c1ccccc1 (stereo not given)	-11.8	0.93	i	i	i	i	x	x	x
COc1ccc(C(=O)CC(=O)c2ccccc2)cc1	-7.7	-0.27	i	i	i	i	x	x	x
Cn1c(SCc2nc3ccccc3c(=O)[nH]2)nc2ccccc21	-8.2	-0.17	i	i	i	i	x	x	x
